# Compound activity: PubChem, several laboratories
# CHT inh – inhibitors of human choline transporter CHT | CHT-expressing cells, membrane potential dye, choline response; stronger effect = lower value | 310,000 tested, 0.86% active | B-score at 10 µM | Q9GZV3;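 active means B-score over 3 SD under the library average, and starting fluorescence ratio not unusually high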;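 further: choline stimulus applied at its EC90 after an EC20 pre-addition; B-score computed on integrated fluorescence ratio after choline addition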
# Target sequence (Q9GZV3 whole entry, looked up): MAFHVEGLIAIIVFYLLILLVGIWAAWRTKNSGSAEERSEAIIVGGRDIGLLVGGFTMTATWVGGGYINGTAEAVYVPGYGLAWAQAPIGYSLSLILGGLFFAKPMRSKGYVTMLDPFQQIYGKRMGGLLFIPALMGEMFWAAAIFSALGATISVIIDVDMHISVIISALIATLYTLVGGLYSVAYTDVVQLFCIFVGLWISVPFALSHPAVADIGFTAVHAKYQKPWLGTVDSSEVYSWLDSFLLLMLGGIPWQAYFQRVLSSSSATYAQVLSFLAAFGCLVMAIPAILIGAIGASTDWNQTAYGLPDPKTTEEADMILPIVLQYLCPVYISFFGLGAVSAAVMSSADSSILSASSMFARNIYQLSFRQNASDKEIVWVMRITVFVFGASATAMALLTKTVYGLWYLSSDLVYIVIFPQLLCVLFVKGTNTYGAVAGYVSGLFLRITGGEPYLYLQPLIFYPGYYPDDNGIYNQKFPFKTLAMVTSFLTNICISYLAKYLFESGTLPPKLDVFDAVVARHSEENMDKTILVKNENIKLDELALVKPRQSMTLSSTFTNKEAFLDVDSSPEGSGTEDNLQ
# HSF1 activator – increases HSF-1 driven luciferase reporter signal | activation, % at 9 µM | NIH3T3-HGL HSF-1 luciferase reporter, MG132, 8 h; 100% = twice DMSO control signal | 300,000 tested, 1.7% active | AID 504408;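 active means mean replicate activation of at least 50% with a set share of replicates each reaching 50%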
# CHT allo act – allosteric activators of human choline transporter CHT. Q9GZV3. CHT-expressing cells, membrane potential dye, choline EC20; stronger effect = higher value; LV-AA mutant CHT in HEK293 cells. B-score at 10 µM. 310,000 tested, 0.49% active. AID 488977;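 active means initial fluorescence not abnormally high and integrated response B-score, plate-corrected, over 3 SD above library mean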
# PHOSPHO1 block – inhibitors of human PHOSPHO1 phosphatase; Q8TCT1; recombinant PHOSPHO1, absorbance phosphatase assay; inhibition, % at 13.3 µM; 290,000 tested, 1.1% active; in the data active means inhibition above about 60%
# HSF1 inh – HSF1 inhibition; NIH3T3-HGL HSE-luciferase, MG132-induced, luminescence 8 h; stronger effect = lower value; activity change, negative = inhibition, % at 7.5 µM (by protocol); 300,000 tested, 0.77% active; AID 2098;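 active means more than half of replicate wells show activity change below -50%, luminescence cut by over half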;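 further: luciferase reports HSF-1 transcriptional activity via heat shock element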
# Hep lipid drop – hepatic lipid droplet formation modulation. AML12 mouse hepatocytes, oleate lipid droplets, BODIPY imaging. inhibition, % at 6.5 µM. 240,000 tested, 0.4% active. AID 1656;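 active means lipid droplet intensity inhibited by at least 50%, with more than 500 cells counted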
#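 Assay system: AML12 mouse liver cells | Compound: 6.5 µM single-point dosing | Schedule: Overnight exposure | Technique: Fluorescence imaging, 20x objective, two fields per well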
# A number is an active result; 0 = inactive; ? = inconclusive; - = no result given. An excerpt weighted towards active compounds, which were near 4.9% of everything screened.
SMILES,CHT inh,HSF1 activator,CHT allo act,PHOSPHO1 block,HSF1 inh,Hep lipid drop
CCOc1ccc(NC(=O)CCN2C(=O)c3cccc([N+](=O)[O-])c3C2=O)cc1,0,0,0,0,0,0
CCC1(c2ccc(F)cc2)NC(=O)N(CC(=O)NCc2ccc(C)cc2)C1=O (stereo not given),0,0,0,0,0,0
COc1ccc(C(=O)CC(=O)C(=O)Nc2cc(C)ccc2C)cc1,0,0,0,0,0,-
CCC1Oc2ccc(C)cc2N(CC(=O)NCc2cccs2)C1=O (stereo not given),0,0,0,0,0,0
CCCCC[C@H](O)/C=C/[C@H]1C=CC(=O)[C@@H]1C/C=C\CCCC(=O)O,-,-,-,0,-,0
Cc1ccc(NC(=O)CSc2nnc(CSc3nc(C)cc(C)n3)n2Cc2ccco2)c(C)c1,0,0,0,0,0,0
COc1ccccc1N(CCC#N)C(=O)CSc1nc(-c2ccccc2)cn1N,0,0,0,0,0,-
CCC1CCCCN1CCN1C(=O)C2C(C(=O)Nc3ccc(OC)cc3)C3C=CC2(O3)C1C(=O)NC1CCCCC1 (stereo not given),0,0,0,0,0,0
COc1cc(NC(=O)c2cccs2)c(C(=O)OCC(=O)c2cc(C)n(-c3ccc(F)cc3)c2C)cc1OC,0,0,0,0,-64.4,0
O=C(COc1ccc(/C=C\[N+](=O)[O-])cc1)N1CCOCC1,0,181.4,0,0,0,0
COc1cc(/C(C)=N/NC(=O)CSc2nncn2C)ccc1OCc1ccccc1Cl,0,?,0,0,0,0
Cc1ccccc1NC(=O)c1sc2nc3c(c(-c4ccco4)c2c1N)CCC3,0,0,0,76,0,-
Nc1c(C(=O)Nc2ccccc2)sc2nc(-c3cccnc3)ccc12,-4.9,0,0,0,0,0
O=C(NCc1ccccn1)Nc1cccc(Cl)c1,0,55.6,0,0,0,-
CC(Oc1ccc(Cl)cc1)C(=O)Nc1sccc1C(N)=O (stereo not given),0,0,0,0,0,0
COc1cc(C(O)P(=O)(OC2CCCCC2)c2ccc(N(C)C)cc2)cc(OC)c1OC (stereo not given),0,57,0,0,0,-
O=C(Cc1ccc(S(=O)(=O)N2CCCC2)s1)Nc1nc2c(s1)CCCC2,0,0,0,61,0,0
O=C(Nc1cccs1)Nc1c(F)c(F)cc(F)c1F,0,59,0,0,0,0
c1ccc(-c2cc(-c3ccccc3)n3ncnc3n2)cc1,0,0,0,0,0,0
CCCCN(Cc1cccs1)S(=O)(=O)c1csc(C(N)=O)c1,0,0,0,0,0,0
O=c1[nH]c2ccccc2n2cnnc12,0,0,0,0,-83,0
N#Cc1ccccc1NC(=O)CC1CCCCC1,0,0,0,0,0,0
Cc1ccc(NC2=CC(=O)CC(C)(C)C2)c(N)c1,0,0,0,0,0,-
COc1ccc(NC(=O)c2ccc[n+]([O-])c2)cc1,0,0,0,0,0,0
Cc1cc(NC(=O)C2C3C(=O)N(Cc4ccc(Cl)cc4)C(C(=O)NC(C)(C)C)C34C=CC2(C)O4)no1 (stereo not given),0,0,0,0,-54.6,-
SMILES,CHT inh,HSF1 activator,CHT allo act,PHOSPHO1 block,HSF1 inh,Hep lipid drop
O=c1[nH]c(/C=C/c2ccc(Br)cc2)nc2ccccc12,0,65,0,0,0,0
Cc1ccc(/C=N/c2sc3c(c2C#N)CCCCC3)o1,0,0,0,61.0,0,-
CCC(C)(C)NC(=O)C(c1ccccc1F)N(Cc1ccco1)C(=O)Cn1nnc2ccccc21 (stereo not given),0,0,0,0,0,-
COc1cc(SC)ccc1C(=O)Nc1ncc(Cl)cc1Cl,0,63,0,0,0,0
CC(C)(C)NC(=O)C(c1ccc(F)cc1)N(Cc1ccco1)C(=O)c1csnn1 (stereo not given),0,0,0,0,0,-
CCCCOC(=O)C1CCC[C@@H](C)N1 (stereo not given in full),0,0,0,0,0,-
O=C1COc2ccc(S(=O)(=O)NCc3ccc(Cl)cc3)cc2N1,0,0,0,0,0,0
COc1ccccc1C(C)N(C)Cc1nc(COc2ccccc2)no1 (stereo not given),0,0,0,0,0,0
COC(=O)CSC1=C(C#N)C(c2ccc3c(c2)OCO3)C2=C(CCCC2=O)N1 (stereo not given),0,0,0,66,0,0
CCc1nnc(N/N=C/c2ccccc2Cl)n1N,0,72,0,0,0,-
O=C(Nc1cccnc1N1CCOCC1)c1ccco1,0,0,0,0,0,0
COc1ccc(NC(=O)CCc2nnc3ccc(NCc4ccc5c(c4)OCO5)nn23)cc1,0,66.3,0,0,0,0
O=C(c1ccco1)N(Cc1cc2ccccc2[nH]c1=O)C1CCCCC1,0,0,0,0,-81.8,0
O=C(Oc1ccc(C(=S)N2CCOCC2)cc1Br)c1cc(Cl)ccc1Cl,0,78.4,0,0,0,-
OCc1cc(Br)ccc1OCc1nc2ccccc2s1,0,71.2,0,0,0,0
O=C(Nc1cccc(NS(=O)(=O)c2ccc(S(=O)(=O)NC3CC3)cc2)c1)c1ccccn1,0,0,0,0,0,-
CCn1nc(NS(=O)(=O)c2ccc(NC(C)=O)cc2)c2cc3ccccc3nc21,0,0,0,65,0,0
COc1cc2c(cc1OC)C(/C(C#N)=N\O)=NC(C)(C)C2,0,0,0,0,0,0
CC(=O)c1ccc(S(=O)(=O)NC2CC(=O)N(c3ccc(C)cc3)C2)cc1 (stereo not given),0,0,0,-,0,-
CCOC(=O)c1c(NC(=O)CSc2nc3cc(Cl)ccc3c(=O)n2Cc2ccco2)sc(C(=O)N(C)C)c1C,0,145.5,0,0,0,0
CC(=O)c1ccc(N2CCN(C(=O)c3c(-c4ccccc4Cl)noc3C)CC2)cc1,0,0,0,0,0,0
NC(=O)c1cc(C(=O)Cc2ccccc2)c[nH]1,0,0,0,0,0,0
CC1=NNC(=O)C1CCC(=O)N/N=C/C(Br)=C/c1ccccc1 (stereo not given),0,88.0,0,0,0,0
O=C1C(C=Nc2ccccc2)=C(O)c2ccccc21,0,53.7,0,0,0,0
COc1ccccc1NC(=O)COc1ccccc1C(=O)Nc1ccccc1,0,0,0,0,0,0
Cc1ccc(C(=O)/C=C/Nc2ccccc2C(N)=O)cc1,0,0,0,0,0,-
CCOC(=O)CSC1=C(C#N)C(=O)NC(c2ccc(OC)c(OC)c2)S1 (stereo not given),0,0,0,98.0,0,-
CC1=NNC(=O)C1CC(=O)N/N=C/C(Br)=C/c1ccccc1 (stereo not given),0,0,0,0,0,0
Cc1cccn2c(=O)c(C=O)c(N3CCCCC3)nc12,0,0,0,0,0,0
